Hits are enriched below; roughly 1.5% of the tested compounds scored in any of these assays.
MITF TRPM1 HTS – MITF TRPM1 promoter activation in melanoma cells; SK-MEL-5 TRPM1-promoter luciferase, 24 h; % of positive control, neutral wells = 0; activation, % at 12.5 µM; hit rate 0.75% among 300,000; AID 588334;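 active means mean activation of at least 80% with every replicate also reaching 80%; inconclusive means mean reaches 80% but some replicate falls short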;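 further: 0% = neutral control wells and 100% = parthenolide positive control wells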
Cneo AK release – causes C. neoformans cell lysis | adenylate kinase release luminescence, 4 h; normalised: neutral wells 0, clomiphene wells 100 | lysis activity, % at 15 µM | hit rate 0.2% among 360,000;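 active means mean lysis activity across replicates of at least 80%, whatever share of replicates individually reach that level; inactive means mean lysis activity below 80%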
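Test system: log-phase Cryptococcus neoformans yeast cells; Quantity: yeast cell density of 5 × 10^6 cells/mL; Buffer or medium: YPD; Doses: single compound concentration per well; Timing: 4 h at 37 °C static, read 1 h later; Measured by: AK luminescence; Read-out basis: lysis from increased AK signal; Control set: Clomiphene as positive control.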
Wnt act – Wnt/beta-catenin pathway activation. Wnt/beta-catenin reporter cell assay, activator, plate reader. activation, % at 9.35 µM. hit rate 1.2% among 300,000; in the data active means activation above about 30%, passing the limit was not always enough; inconclusive means no clear call, values can overlap the other calls;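 further: 0% = neutral control wells and 100% = positive control wells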
PGC1a acetyl inh – modulators of PGC1a acetylation | hit rate 0.17% among 350,000 | U2OS PGC1a acetylation, AlphaScreen anti-acetyl-lysine; with virally co-expressed GCN5 acetyltransferase | AID 651687 | inhibition, % at 15.6 µM;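 active means every replicate shows inhibition of at least 40%; inconclusive means mean inhibition at least 40% but some replicate below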;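 further: 0% = neutral control wells and 100% = positive control wells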
Active calls of the source: *; ? = inconclusive; · = not tested or not shown.

SMILES | MITF TRPM1 HTS | Cneo AK release | Wnt act | PGC1a acetyl inh
O=C(COc1ccc(Br)cc1Br)NC1CCCC1 | 40.4 | · | 7.9 | ·
CCCNC(=O)N1CC2(C1)[C@@H](c1ccccc1)[C@@H](CO)N2Cc1ccccn1 | · | · | · | -9.1
COc1ccc(O)c(C(=O)/C=C/c2cc3ccccc3o2)c1 | -0.9 | 0.0 | 0.6 | -2.6
COc1ccc(CCc2ccc3cc(OC)ccc3n2)cc1 | -1.0 | · | 14.6 | -1.3
COc1ccc(N2CCN(c3cnc4ccccc4n3)CC2)cc1 | 96.6* | 0.3 | 9.7 | -9.4
Cc1ccc2c(c1)COc1c3ccc(C(=O)NCC4CC4)cc3nn1-2 | 77.7 | 6.7 | 17.7 | ·
C[C@@H]1CCCCO[C@H](CN(C)S(=O)(=O)c2ccccc2)[C@@H](C)CN([C@@H](C)CO)C(=O)c2cc(NC(=O)Nc3cccc4ccccc34)ccc2O1 | · | -1.4 | · | -3.5
C[C@H]1CN([C@@H](C)CO)C(=O)c2cccc(N(C)C)c2O[C@@H]1CN(C)C(=O)Nc1cccc2ccccc12 | · | 84.5* | · | 16.3
CN(C)C(=O)C[C@H]1CC[C@H]2[C@@H](COC[C@@H](O)CN2C(=O)c2ccncc2)O1 | · | 55.9 | · | 3.4
C[C@H]1CN([C@@H](C)CO)C(=O)Cc2cc(NC(=O)Nc3cccc4ccccc34)ccc2O[C@@H]1CN(C)S(=O)(=O)c1cccs1 | · | -2.5 | · | -3.3
CCCCCn1cnc2sc(-c3ccccc3)cc2c1=O | 106.9* | -2.8 | 21.9 | -17.9
CC(C)C(=O)Nc1ccc2c(c1)C(=O)N(C)[C@@H]1CC[C@@H](CC(=O)O)O[C@H]1CO2 | · | -0.1 | · | 9.3
CCC(C)NC(=O)c1cc(-c2ccc3c(c2)OCO3)on1 (configuration not stated) | 88.1* | -13.0 | 40.5* | ·
O=C(NNC(=S)Nc1ccccc1Cl)c1ccccc1Cl | 77.8 | -3.7 | 26.0 | ·
CCOC(=O)c1sc(-c2ccc(F)cc2)cc1N | 97.7* | · | · | -20.0
Cc1occc1C(=O)NNC(=O)c1ccc(F)cc1 | · | 1.0 | -1.2 | ·
Cc1noc(C)c1S(=O)(=O)Nc1ccc2c(c1)CC(=O)N([C@@H](C)CO)C[C@@H](C)[C@@H](CN(C)S(=O)(=O)c1cccs1)O2 | · | 105.8* | · | -6.2
C[C@H](CO)N1C[C@H](C)[C@@H](CN(C)C(=O)Nc2ccc(F)cc2)Oc2c(NS(=O)(=O)c3ccccc3)cccc2C1=O | · | 102.2* | · | 1.0
Cc1cccc(C(=O)Oc2ccc(/C=N/O)cc2)c1 | 126.6* | 0.2 | 11.2 | 3.3
Cc1ccc(NC(=O)Cc2cccs2)cc1Cl | 59.4 | -2.7 | 9.2 | 4.5
CNC(=O)Nc1ccc(C2SCCS2)cc1 | · | · | 7.2 | ·
C[C@H](NC(=O)C[C@@H]1C=C[C@H](NC(=O)CN2CCOCC2)[C@@H](CO)O1)c1ccccc1 | · | 91.4* | · | -0.6
Cc1ccc(NNC(=O)c2cc(C(C)(C)C)nn2Cc2ccccc2)cc1 | -0.9 | -0.3 | 2.5 | -6.7
COc1cccc2nc3cc(C)c(C)cc3nc12 | 0.2 | -5.0 | 33.9* | 2.2
Cc1noc(C)c1S(=O)(=O)Nc1cccc2c1O[C@H](CN(C)Cc1ccc(C(=O)Nc3ccccc3N)cc1)[C@H](C)CN([C@H](C)CO)C2=O | · | · | · | -7.5
SMILES | MITF TRPM1 HTS | Cneo AK release | Wnt act | PGC1a acetyl inh
COc1ccccc1CN1[C@@H](CO)[C@@H]2c3ccccc3N(C(=O)C3CCCCC3)C[C@@H]21 | · | 6.0 | · | -29.3
O=C(Nc1cccc(-c2ccc(N3CCOCC3)nn2)c1)c1ccccc1Cl | 106.7* | -14.3 | -3.2 | -6.6
Cc1cc(Cl)ccc1OCc1nnc(-c2ccccc2C)o1 | 115.6* | -2.0 | 40.6* | 8.4
CCc1ccc(S(=O)(=O)c2n[nH]n3c2nc(=O)c2ccccc23)cc1 | -7.2 | 15.2 | -0.7 | ·
O=c1nc2c(-c3ccccc3F)n[nH]n2c2ccccc12 | · | -13.9 | 35.9* | ·
COC(=O)C[C@@H]1C[C@@H]2c3cc(NC(=O)CN(C)C)ccc3O[C@@H]2[C@@H](CO)O1 | · | -4.6 | · | -28.1
CC(=NNc1ccc([N+](=O)[O-])cn1)c1ccccc1 | 92.1* | 0.9 | 6.4 | 2.4
COc1ccc(NC(=O)Nc2ccc3c(c2)CC(=O)N([C@@H](C)CO)C[C@@H](C)[C@H](CN(C)S(=O)(=O)c2ccc(F)cc2)O3)cc1 | · | -1.8 | · | -11.5
CC(C)(C)OC(=O)N/N=C\C=C\c1ccc2c(c1)OCO2 | 119.0* | · | 55.5* | ·
Cc1nn(-c2ccccc2)c(C)c1C(=O)NCCc1ccccc1 | 88.4* | -3.0 | -4.2 | 3.7
COc1ccccc1NC(=O)N[C@@H]1CC[C@H](CCn2cc(-c3ccccc3OC)nn2)O[C@H]1CO | · | 106.6* | · | -16.5
Cc1ccccc1-c1cnc2c(c1)C(=O)N([C@H](C)CO)C[C@@H](C)[C@H](CN(C)C(=O)CN(C)C)O2 | · | 43.8 | · | -8.9
COc1cccc2cc(C(=O)N3CCCCC3C)c(=O)oc12 (configuration not stated) | -0.7 | 0.4 | · | 20.1
CCOC(=O)C1CCCN(C(=O)CSc2ccc(Br)cc2)C1 (configuration not stated) | 8.8 | · | · | 78.1*
CCCC(=O)Nc1ccc2c(c1)C(=O)N(C)C[C@@H](OC)[C@H](C)CN(Cc1ccccc1F)[C@@H](C)CO2 | · | -5.4 | · | 5.4
CN1CCN(S(=O)(=O)c2ccc(NN)nc2)CC1 | -2.1 | 2.2 | 57.0* | ·
CC(=O)N1CCc2c(sc(NC(=O)C3CC3)c2-c2nc3ccccc3s2)C1 | -0.1 | 1.7 | -3.0 | 1.2
CCc1cc(C(=O)Nc2ccc(OC)nc2)sc1C | 58.6 | -8.0 | 21.2 | -6.4
COc1cc(/C=N/n2nnnc2N)ccc1OCc1c(C)no[n+]1[O-] | 11.5 | · | 1.8 | ·
CCCC(=O)Nc1ccc2oc(-c3cncc(Br)c3)nc2c1 | 96.8* | -0.4 | -1.0 | 3.2
O=C1CCCC(O)=C1N=Nc1ccc2c(c1)OCO2 | 18.8 | 2.3 | 45.5* | ?
CCOc1cccc(/C=C/c2ccc3cccc(O)c3n2)c1OC | 9.9 | -8.2 | 39.9* | 2.5
CCOC(=O)c1c(N)n[nH]c1-c1ccc(OC)cc1 | -14.0 | 0.3 | · | -5.3
CCOc1ccc(-c2ccc(SCC(=O)NC3CCCCC3)nn2)cc1 | 94.5* | -4.3 | 20.4 | 4.2

Screens (PubChem BioAssay)
